Results: ChEMBL document CHEMBL1773065, “Impact of the nature of the substituent at the 3-position of 4H-1,2,4-benzothiadiazine 1,1-dioxides on their opening activity toward ATP-sensitive potassium channels” (J Med Chem, 2011)
Calls of active or inactive are those of the source. No cut-off for these calls is given here.

Columns and labels:
[1] = Inhibition of glucose induced insulin secretion from rat Pancreatic islet assessed as percentage of residual insulin release at 10 uM; type: functional
Procedure, shortened: (§1)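 Isolated rat pancreatic islets incubated with 16.7 mM glucose and drug at 0.1–50 μM. Result is insulin release as a percentage of residual release, mean ± SEM (n).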

[2] = Myorelaxant effect in Wistar rat uterus smooth muscle assessed as inhibition of contractions induced by continuous superfusion of oxytocin in presence of 1 uM ATP-sensitive potassium channel blocker glibenclamide; type: functional
Procedure, shortened: (§2)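 Rat uterus continuously superfused with 50 mU/L oxytocin. Mean of three contraction AUCs set as 100%, then drug added at increasing concentrations, with no glibenclamide or with 1 or 10 μM glibenclamide present continuously. EC50 is the concentration giving 50% residual contraction, mean ± SEM (n).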

[3] = Myorelaxant effect in Wistar rat uterus smooth muscle assessed as inhibition of contractions induced by continuous superfusion of oxytocin in absence ATP-sensitive potassium channel blocker glibenclamide; type: functional; procedure, shortened: as §2
[4] = Myorelaxant effect in Wistar rat uterus smooth muscle assessed as inhibition of contractions induced by continuous superfusion of oxytocin in presence of 10 uM ATP-sensitive potassium channel blocker glibenclamide; type: functional; procedure, shortened: as §2
[5] = Myorelaxant effect in KCl-induced precontracted rat aorta ring VSMC; type: functional, tissue-based
Procedure, shortened: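 Rat aortic rings precontracted with 30 mM KCl. EC50 is the drug concentration giving 50% relaxation, mean ± SEM (n).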

[6] = Myorelaxant effect in Wistar rat uterus smooth muscle assessed as inhibition of contractions induced by bolus of oxytocin injected in superfusion system at 10 uM; type: functional; parameters: scale not given: the % may be the effect or the level left
Procedure, shortened: (§3)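 Uteri from fed Wistar rats (150–200 g) given diethylstilboestrol dipropionate i.m. the day before. Tissue superfused; after 30 min stabilization, 20 mU oxytocin boluses given every 10 min until contractions (AUC) were constant. Three or more boluses per drug concentration (10, 50, 100 μM). Mean AUC expressed as percentage of the drug-free response.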

[7] = Inhibition of glucose induced insulin secretion from rat Pancreatic islet assessed as percentage of residual insulin release; type: functional; procedure, shortened: as §1
[8] = Myorelaxant effect in Wistar rat uterus smooth muscle assessed as inhibition of contractions induced by bolus of oxytocin injected in superfusion system at 100 uM; type: functional; parameters: scale not given: the % may be the effect or the level left; procedure, shortened: as §3
[9] = Myorelaxant effect in Wistar rat uterus smooth muscle assessed as inhibition of contractions induced by bolus of oxytocin injected in superfusion system at 50 uM; type: functional; parameters: scale not given: the % may be the effect or the level left; procedure, shortened: as §3
[10] = Inhibition of glucose induced insulin secretion from rat Pancreatic islet assessed as percentage of residual insulin release at 50 uM; type: functional; procedure, shortened: as §1
[11] = Dissociation constant, pKa of the compound; type: physicochemical
Procedure, shortened: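 pKa determined by UV spectrophotometry at 25 °C. Spectra recorded in aqueous buffers from pH 5 to 12.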

Rattus norvegicus [12] = organism: Rattus norvegicus; test: Activation of ATP-sensitive potassium channel in extracellular calcium deprived and glucose evoked rat pancreatic islets assessed as reduction in 45Calcium outflow at 50 uM
Rattus norvegicus [13] = organism: Rattus norvegicus; test: Activation of ATP-sensitive potassium channel in rat pancreatic islets assessed as decrease in insulinotropic glucose concentration-mediated cytosolic calcium level by fluorimetry
Rattus norvegicus [14] = organism: Rattus norvegicus; test: Activation of ATP-sensitive potassium channel in glucose and extracellular calcium evoked rat pancreatic islets assessed as increase in 86Rb outflow measured per min
Procedure, shortened: (§4)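 Prelabeled rat pancreatic islets, perifused throughout with 5.6 mM glucose and extracellular Ca2+. Drug added at 10 or 50 μM, then withdrawn. Read-out is the increase in 86Rb outflow rate, in %/min. Six individual experiments.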

Rattus norvegicus [15] = organism: Rattus norvegicus; test: Activation of ATP-sensitive potassium channel in glucose and extracellular calcium evoked rat pancreatic islets assessed as reduced 45Calcium outflow at 50 uM in presence of extracellular potassium ion; parameters: scale not given: the % may be the effect or the level left
Procedure, shortened: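 Prelabeled, perifused rat pancreatic islets exposed throughout to 2.8 mM glucose and extracellular Ca2+. Extracellular K+ raised suddenly from 5 to 50 mM, with or without 50 μM drug in the basal medium. Read-out is the magnitude of the increase in 45Ca outflow, in %/min.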

Rattus norvegicus [16] = organism: Rattus norvegicus; test: Activation of ATP-sensitive potassium channel in glucose and extracellular calcium evoked rat pancreatic islets assessed as increased 86Rb outflow at 50 uM by radioisotopic and fluorimetric method in presence of 10 uM ATP-sensitive potassium channel blocker glibenclamide
Procedure, shortened: (§5)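 Prelabeled, perifused rat pancreatic islets in 5.6 mM glucose with extracellular Ca2+. Drug given at 10 or 50 μM with 10 μM glibenclamide present continuously in the medium. Read-out is 86Rb outflow rate. Six individual experiments.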

Rattus norvegicus [17] = organism: Rattus norvegicus; test: Activation of ATP-sensitive potassium channel in glucose and extracellular calcium evoked rat pancreatic islets assessed as increase in 86Rb outflow measured per min at 50 uM; procedure, shortened: as §4
Rattus norvegicus [18] = organism: Rattus norvegicus; test: Activation of ATP-sensitive potassium channel in glucose and extracellular calcium evoked rat pancreatic islets assessed as reduction in 45Calcium outflow at 50 uM
Rattus norvegicus [19] = organism: Rattus norvegicus; test: Activation of ATP-sensitive potassium channel in glucose and extracellular calcium evoked rat pancreatic islets assessed as increased 86Rb outflow at 10 uM by radioisotopic and fluorimetric method in presence of 10 uM ATP-sensitive potassium channel blocker glibenclamide; procedure, shortened: as §5
Rattus norvegicus [20] = organism: Rattus norvegicus; test: Activation of ATP-sensitive potassium channel in glucose and extracellular calcium evoked rat pancreatic islets assessed as decrease in insulin output at 50 uM; settings: TDE = time-dependent effect
Rattus norvegicus [21] = organism: Rattus norvegicus; test: Activation of ATP-sensitive potassium channel in glucose and extracellular calcium evoked rat pancreatic islets assessed as increase in 86Rb outflow measured per min at 10 uM; procedure, shortened: as §4
[22] = Inhibition of glucose induced insulin secretion from rat Pancreatic islet assessed as percentage of residual insulin release at 1 uM; type: functional; procedure, shortened: as §1

Compound | Activity [1] | Activity [6] | IC50 [7] | Activity [8] | Activity [9] | Activity [10] | other results
CC(C)SC1=NS(=O)(=O)c2ccccc2N1 | 93.9% |  |  |  |  |  | 
CC(N/C(=N\C#N)Nc1ccncc1)C(C)(C)C (racemic) [PINACIDIL ANHYDROUS] |  | 44.9% | 202 µM | 38.1% | 42.7% |  | EC50 [2]: 8.1 µM; EC50 [3]: 1.3 µM; EC50 [4]: 28.3 µM; EC50 [5]: 0.62 µM
CC(C)CSC1=NS(=O)(=O)c2cc(Cl)ccc2N1 |  |  |  |  |  |  | EC50 [3]: 13.5 µM; EC50 [5]: 6.2 µM
CC(C)CC1=NS(=O)(=O)c2ccccc2N1 | 85.2% |  |  |  |  |  | 
CC(C)OC1=NS(=O)(=O)c2ccccc2N1 | 90.4% |  |  |  |  |  | 
CC1=Nc2ccc(Cl)cc2S(=O)(=O)N1 [DIAZOXIDE] |  | 93.8% | 18.4 µM | 67.7% | 76.3% |  | EC50 [3]: > 30 µM
CC(C)NC1=NS(=O)(=O)c2cc(Cl)ccc2N1 |  | 94.4% | 0.55 µM | 75.6% | 95% |  | 
CC(C)[S+]([O-])C1=NS(=O)(=O)c2cc(Cl)ccc2N1 (stereo unspecified) | 92.3% |  |  |  |  | 89.8% | 
CC(C)NC1=NS(=O)(=O)c2cc(F)ccc2N1 | 3.7% |  |  |  |  | 3.3% | 
CC(C)SC1=NS(=O)(=O)c2cc(Cl)ccc2N1 | 104% | 98.8% | 50 µM | 2.3% | 54.7% | 51.3% | EC50 [3]: > 30 µM; EC50 [5]: 23 µM; pKa [11]: 7.01
Cc1ccc2c(c1)S(=O)(=O)N=C(SC(C)C)N2 | 77% |  |  |  |  |  | 
CC(C)OC1=NS(=O)(=O)c2cc(Br)ccc2N1 | 62.5% |  |  |  |  |  | 
CC(C)OC1=NS(=O)(=O)c2cc(Cl)ccc2N1 | 77.3% | 88% | 19.1 µM | 68.7% | 85.8% | 17.5% | Activity (Rattus norvegicus [12]): inactive; EC50 [5]: 22.7 µM; Activity (Rattus norvegicus [13]): Active; Activity (Rattus norvegicus [14]): Dose-dependent effect; Activity (Rattus norvegicus [15]): 1.12%; Activity (Rattus norvegicus [16]): inactive; Activity (Rattus norvegicus [17]): 1.32%; Activity (Rattus norvegicus [18]): Active; Activity (Rattus norvegicus [19]): inactive; Activity (Rattus norvegicus [20]): tde; Activity (Rattus norvegicus [21]): 0.23%; pKa [11]: 8
Cc1ccc2c(c1)S(=O)(=O)N=C(NC(C)C)N2 | 8.5% |  |  |  |  | 3.5% | Activity [22]: 71.3%
Cc1ccc2c(c1)S(=O)(=O)N=C(OC(C)C)N2 | 79.5% |  |  |  |  |  | 
CC(C)SC1=NS(=O)(=O)c2ccc(Br)cc2N1 | 87% |  |  |  |  | 33.8% | 
